Two compounds from ChEMBL document CHEMBL4190262, “Tuning of β-glucosidase and α-galactosidase inhibition by generation and in situ screening of a library of pyrrolidine-triazole hybrid molecules” (Eur J Med Chem, 2017) can be followed below.

The target of assay [1] is T1, Lysosomal acid glucosylceramidase (Homo sapiens, UniProt P04062).
T1 sequence (P04062 whole entry): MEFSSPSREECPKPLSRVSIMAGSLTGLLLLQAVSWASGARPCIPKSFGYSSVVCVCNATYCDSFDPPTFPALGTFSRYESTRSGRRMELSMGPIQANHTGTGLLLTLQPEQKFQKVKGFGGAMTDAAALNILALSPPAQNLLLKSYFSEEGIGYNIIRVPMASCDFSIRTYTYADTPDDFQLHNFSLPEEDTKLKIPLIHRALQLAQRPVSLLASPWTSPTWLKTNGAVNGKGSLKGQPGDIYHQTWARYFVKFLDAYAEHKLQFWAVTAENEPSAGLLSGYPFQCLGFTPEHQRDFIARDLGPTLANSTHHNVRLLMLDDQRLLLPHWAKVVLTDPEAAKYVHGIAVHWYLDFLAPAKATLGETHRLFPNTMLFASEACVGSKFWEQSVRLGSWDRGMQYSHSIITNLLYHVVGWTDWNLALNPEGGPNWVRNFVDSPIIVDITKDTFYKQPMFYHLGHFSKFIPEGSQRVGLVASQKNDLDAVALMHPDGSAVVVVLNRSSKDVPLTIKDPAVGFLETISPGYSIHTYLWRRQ
As to the kind of experiment: Inhibition of human lysosomal beta-glucocerebrosidase using 4-methylumbelliferyl-beta-D-glucopyranoside as substrate preincubated for 45 mins followed by substrate addition measured after 30 mins by fluorescence spectroscopic method. The essentials:
(§1)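 Enzyme in 100 mM McIlvaine buffer pH 5.2 with 0.25% sodium taurocholate and 0.1% Triton X-100, with inhibitor. Preincubated at 0 °C for 45 min, then started with 3 mM 4-methylumbelliferyl glycoside substrate solution and incubated 30 min at 37 °C. Stopped with 400 mM glycine-NaOH pH 10.6. 4-Methylumbelliferone fluorescence read at ex 362/em 450 nm.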

The species entered for assay [2] is Bos taurus. Briefly: Inhibition of bovine liver beta-glucosidase at 1 mM using p-nitrophenyl glycopyranoside preincubated for 5 mins followed by substrate addition measured after 20 mins by visible absorption spectroscopic method relative to control. The essentials:
(§2)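 Test compound at 1 mM in well. Mix: 0.01–0.5 units/mL enzyme plus 10 mM p-nitrophenyl glycopyranoside (aqueous solution), buffered to the enzyme's optimal pH. Enzyme and inhibitor preincubated 5 min at rt. Substrate then added and incubated 20 min at 37 °C. Stopped with sodium borate (pH 9.8). p-Nitrophenolate read at 405 nm. Duplicates averaged.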

The target in assay [3] is Alpha-galactosidase (Coffea arabica) (UniProt Q42656). Briefly: Inhibition of coffee beans alpha-galactosidase at 50 uM using p-nitrophenyl glycopyranoside preincubated for 5 mins followed by substrate addition measured after 20 mins by visible absorption spectroscopic method relative to control. The essentials: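 Crude triazoles from in situ CuAAC (ascorbate/CuSO4, 24 h rt, water-diluted) were screened at 50 μM per well, assuming full conversion. Enzyme was coffee bean α-galactosidase at pH 6, 37 °C, with p-nitrophenyl glycoside substrate and 405 nm read-out. Blanks of CuSO4, ascorbate and each alkyne were run.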
Alpha-galactosidase (Coffea arabica), sequence (Q42656 16-378 limits assumed): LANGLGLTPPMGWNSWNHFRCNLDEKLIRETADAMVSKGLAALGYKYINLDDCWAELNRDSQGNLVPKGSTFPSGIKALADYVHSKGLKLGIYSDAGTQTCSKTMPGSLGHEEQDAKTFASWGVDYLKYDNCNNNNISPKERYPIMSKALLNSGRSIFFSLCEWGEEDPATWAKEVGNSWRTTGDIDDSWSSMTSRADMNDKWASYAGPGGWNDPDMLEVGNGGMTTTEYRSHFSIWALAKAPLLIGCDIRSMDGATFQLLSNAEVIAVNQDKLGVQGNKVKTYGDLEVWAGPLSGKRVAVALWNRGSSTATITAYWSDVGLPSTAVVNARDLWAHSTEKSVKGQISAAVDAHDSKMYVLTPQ

Assay [4] is described as follows: Selectivity ratio of IC50 for human lysosomal alpha-galactosidase A to IC50 for coffee beans alpha-galactosidase.
Assay [5] deals with Prunus dulcis. Briefly: Inhibition of almond beta-glucosidase at 1 mM using p-nitrophenyl glycopyranoside preincubated for 5 mins followed by substrate addition measured after 20 mins by visible absorption spectroscopic method relative to control. The essentials: as §2
Assay [6] concerns the target T2, Alpha-galactosidase A (Homo sapiens) (UniProt P06280).
T2 sequence (whole entry): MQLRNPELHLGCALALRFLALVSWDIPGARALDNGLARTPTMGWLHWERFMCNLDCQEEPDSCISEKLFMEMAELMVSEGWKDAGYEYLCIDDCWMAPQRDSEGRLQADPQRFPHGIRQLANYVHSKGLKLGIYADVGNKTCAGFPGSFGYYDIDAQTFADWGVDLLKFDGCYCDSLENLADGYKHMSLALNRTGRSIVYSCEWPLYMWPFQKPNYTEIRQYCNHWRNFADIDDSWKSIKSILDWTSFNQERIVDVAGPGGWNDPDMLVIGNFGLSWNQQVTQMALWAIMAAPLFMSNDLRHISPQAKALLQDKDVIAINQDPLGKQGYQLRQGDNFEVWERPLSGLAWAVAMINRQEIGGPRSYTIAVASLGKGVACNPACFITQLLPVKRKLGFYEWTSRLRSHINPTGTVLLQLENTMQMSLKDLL
Briefly: Inhibition of human lysosomal alpha-galactosidase A at 1 mM using 4-methylumbelliferyl-alpha-D-galactopyranoside as substrate preincubated for 45 mins followed by substrate addition measured after 30 mins by fluorescence spectroscopic method relative to control. The essentials:
as §1

The target of assay [7] is T3, Beta-galactosidase (Bos taurus, UniProt Q58D55).
T3 sequence (Q58D55 whole entry): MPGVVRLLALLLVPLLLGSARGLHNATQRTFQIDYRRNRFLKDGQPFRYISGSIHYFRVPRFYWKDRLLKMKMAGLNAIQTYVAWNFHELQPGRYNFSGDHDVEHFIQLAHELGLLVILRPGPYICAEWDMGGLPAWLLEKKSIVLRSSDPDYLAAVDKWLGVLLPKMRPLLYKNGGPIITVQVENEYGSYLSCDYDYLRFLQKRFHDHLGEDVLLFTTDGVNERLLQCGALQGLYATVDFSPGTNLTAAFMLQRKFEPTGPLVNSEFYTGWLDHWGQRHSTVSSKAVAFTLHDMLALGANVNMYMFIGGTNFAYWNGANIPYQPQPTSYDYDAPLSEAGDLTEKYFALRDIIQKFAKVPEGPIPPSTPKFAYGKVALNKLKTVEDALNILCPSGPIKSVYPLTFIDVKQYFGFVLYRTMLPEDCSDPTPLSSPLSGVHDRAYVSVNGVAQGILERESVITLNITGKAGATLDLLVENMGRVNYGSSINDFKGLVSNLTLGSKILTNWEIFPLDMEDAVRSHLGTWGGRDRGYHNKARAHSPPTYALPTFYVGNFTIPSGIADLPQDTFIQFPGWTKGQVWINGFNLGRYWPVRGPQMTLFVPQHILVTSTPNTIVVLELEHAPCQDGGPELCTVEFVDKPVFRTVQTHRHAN
Briefly: Inhibition of bovine liver beta-galactosidase using p-nitrophenyl glycopyranoside preincubated for 5 mins followed by substrate addition measured after 20 mins by visible absorption spectroscopic method. The essentials: (§3)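 IC50 determined only for compounds giving ≥80% inhibition at 1 mM, read from plots of % inhibition versus inhibitor concentration. p-Nitrophenyl glycopyranoside substrate (10 mM solution) at the enzyme's optimal pH, with 0.01–0.5 units/mL enzyme. 5 min rt preincubation with enzyme, then 20 min at 37 °C. Borate stop (pH 9.8), absorbance at 405 nm. Duplicates averaged.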

The target in assay [8] is Alpha-galactosidase (Coffea arabica, UniProt Q42656). As to the kind of experiment: Inhibition of coffee beans alpha-galactosidase using p-nitrophenyl glycopyranoside preincubated for 5 mins followed by substrate addition measured after 20 mins by visible absorption spectroscopic method. The essentials:
as §3

A short description of assay [9]: Inhibition of almond beta-glucosidase using p-nitrophenyl glycopyranoside preincubated for 5 mins followed by substrate addition measured after 20 mins by visible absorption spectroscopic method. Set-up: species or system Prunus dulcis. The essentials:
as §3

Assay [10] has as its target T4, Alpha-mannosidase (Canavalia ensiformis) (UniProt C0HJB3).
T4 sequence (whole entry): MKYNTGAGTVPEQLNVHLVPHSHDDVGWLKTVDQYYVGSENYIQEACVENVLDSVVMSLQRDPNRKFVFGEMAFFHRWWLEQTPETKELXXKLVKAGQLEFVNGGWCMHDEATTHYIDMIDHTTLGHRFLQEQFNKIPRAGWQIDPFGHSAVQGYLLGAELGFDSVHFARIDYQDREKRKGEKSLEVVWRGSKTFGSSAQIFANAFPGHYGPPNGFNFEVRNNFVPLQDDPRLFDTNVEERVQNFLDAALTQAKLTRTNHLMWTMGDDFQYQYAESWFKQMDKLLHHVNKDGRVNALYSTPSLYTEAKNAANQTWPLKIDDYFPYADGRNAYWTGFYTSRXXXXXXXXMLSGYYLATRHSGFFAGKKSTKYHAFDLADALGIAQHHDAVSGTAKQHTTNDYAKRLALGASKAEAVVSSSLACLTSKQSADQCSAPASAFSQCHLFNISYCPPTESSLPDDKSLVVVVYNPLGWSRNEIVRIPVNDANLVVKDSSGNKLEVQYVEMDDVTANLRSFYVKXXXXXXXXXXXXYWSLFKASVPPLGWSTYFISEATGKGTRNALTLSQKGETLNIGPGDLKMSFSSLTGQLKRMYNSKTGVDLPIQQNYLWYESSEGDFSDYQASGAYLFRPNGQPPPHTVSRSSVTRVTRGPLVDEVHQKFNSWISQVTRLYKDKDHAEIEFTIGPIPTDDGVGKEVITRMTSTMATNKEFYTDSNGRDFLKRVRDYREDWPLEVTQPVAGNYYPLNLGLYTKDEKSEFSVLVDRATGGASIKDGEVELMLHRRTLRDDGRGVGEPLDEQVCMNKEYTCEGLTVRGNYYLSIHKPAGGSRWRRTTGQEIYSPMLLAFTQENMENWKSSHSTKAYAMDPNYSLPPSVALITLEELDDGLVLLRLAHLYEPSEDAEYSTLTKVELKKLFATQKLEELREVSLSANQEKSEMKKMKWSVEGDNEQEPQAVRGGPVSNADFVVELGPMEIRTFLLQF
As to the kind of experiment: Inhibition of jack bean alpha-mannosidase at 1 mM using p-nitrophenyl glycopyranoside preincubated for 5 mins followed by substrate addition measured after 20 mins by visible absorption spectroscopic method relative to control. The essentials:
as §2

The test system of assay [11] is Saccharomyces cerevisiae. As to the kind of experiment: Inhibition of yeast alpha glucosidase at 1 mM using p-nitrophenyl glycopyranoside preincubated for 5 mins followed by substrate addition measured after 20 mins by visible absorption spectroscopic method relative to control. The essentials: as §2
The species named for assay [12] is Bos taurus. As to the kind of experiment: Inhibition of bovine kidney alpha-L-fucosidase at 1 mM using p-nitrophenyl glycopyranoside preincubated for 5 mins followed by substrate addition measured after 20 mins by visible absorption spectroscopic method relative to control. The essentials:
as §2

Assay [13] deals with Cornu aspersum. Briefly: Inhibition of snail beta-mannosidase at 1 mM using p-nitrophenyl glycopyranoside preincubated for 5 mins followed by substrate addition measured after 20 mins by visible absorption spectroscopic method relative to control. The essentials: as §2
The test system of assay [14] is Aspergillus niger. As to the kind of experiment: Inhibition of Aspergillus niger amyloglucosidase at 1 mM using p-nitrophenyl glycopyranoside preincubated for 5 mins followed by substrate addition measured after 20 mins by visible absorption spectroscopic method relative to control. The essentials: as §2
Assay [15] deals with Alpha-galactosidase (Coffea arabica) (UniProt Q42656). As to the kind of experiment: Inhibition of coffee beans alpha-galactosidase at 1 mM using p-nitrophenyl glycopyranoside preincubated for 5 mins followed by substrate addition measured after 20 mins by visible absorption spectroscopic method relative to control. The essentials:
as §2

Assay [16] concerns Canavalia ensiformis. As to the kind of experiment: Inhibition of jack bean beta-N-acetylglucosaminidase at 1 mM using p-nitrophenyl glycopyranoside preincubated for 5 mins followed by substrate addition measured after 20 mins by visible absorption spectroscopic method relative to control. The essentials:
as §2

In assay [17] the target is Beta-galactosidase (Escherichia coli) (UniProt Q8VNN2). Briefly: Inhibition of Escherichia coli beta-galactosidase at 1 mM using p-nitrophenyl glycopyranoside preincubated for 5 mins followed by substrate addition measured after 20 mins by visible absorption spectroscopic method relative to control. The essentials: as §2
Beta-galactosidase (Escherichia coli), sequence (Q8VNN2 whole entry, looked up): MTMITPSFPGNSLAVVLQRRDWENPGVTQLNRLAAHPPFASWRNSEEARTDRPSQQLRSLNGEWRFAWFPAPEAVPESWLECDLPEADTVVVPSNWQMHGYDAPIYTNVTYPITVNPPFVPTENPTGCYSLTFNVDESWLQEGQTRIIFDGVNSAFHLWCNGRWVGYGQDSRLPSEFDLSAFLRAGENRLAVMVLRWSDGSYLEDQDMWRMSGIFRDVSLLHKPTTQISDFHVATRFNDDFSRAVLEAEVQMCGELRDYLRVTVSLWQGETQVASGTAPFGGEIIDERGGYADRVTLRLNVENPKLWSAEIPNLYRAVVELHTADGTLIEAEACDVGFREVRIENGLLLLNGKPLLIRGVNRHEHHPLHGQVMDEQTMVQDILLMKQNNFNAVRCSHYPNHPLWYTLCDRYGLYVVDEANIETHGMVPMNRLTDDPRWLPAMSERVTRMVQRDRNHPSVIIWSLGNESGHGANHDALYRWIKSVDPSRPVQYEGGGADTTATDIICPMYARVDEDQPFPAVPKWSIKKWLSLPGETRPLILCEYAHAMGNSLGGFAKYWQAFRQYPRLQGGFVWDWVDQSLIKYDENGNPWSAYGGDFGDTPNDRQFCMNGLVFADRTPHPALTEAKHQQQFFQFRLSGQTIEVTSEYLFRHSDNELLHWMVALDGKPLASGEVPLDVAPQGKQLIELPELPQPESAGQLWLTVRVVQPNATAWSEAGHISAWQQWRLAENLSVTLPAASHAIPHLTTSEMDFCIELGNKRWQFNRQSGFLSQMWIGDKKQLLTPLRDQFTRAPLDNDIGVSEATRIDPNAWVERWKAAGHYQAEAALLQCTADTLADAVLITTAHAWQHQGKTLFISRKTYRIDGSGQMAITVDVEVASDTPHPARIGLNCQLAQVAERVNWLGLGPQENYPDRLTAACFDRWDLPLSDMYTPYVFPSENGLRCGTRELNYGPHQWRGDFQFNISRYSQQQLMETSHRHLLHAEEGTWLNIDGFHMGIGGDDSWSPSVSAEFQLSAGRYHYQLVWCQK
The target in assay [18] is T5, Beta-galactosidase (Aspergillus oryzae) (UniProt B7VU80).
T5 sequence (whole entry): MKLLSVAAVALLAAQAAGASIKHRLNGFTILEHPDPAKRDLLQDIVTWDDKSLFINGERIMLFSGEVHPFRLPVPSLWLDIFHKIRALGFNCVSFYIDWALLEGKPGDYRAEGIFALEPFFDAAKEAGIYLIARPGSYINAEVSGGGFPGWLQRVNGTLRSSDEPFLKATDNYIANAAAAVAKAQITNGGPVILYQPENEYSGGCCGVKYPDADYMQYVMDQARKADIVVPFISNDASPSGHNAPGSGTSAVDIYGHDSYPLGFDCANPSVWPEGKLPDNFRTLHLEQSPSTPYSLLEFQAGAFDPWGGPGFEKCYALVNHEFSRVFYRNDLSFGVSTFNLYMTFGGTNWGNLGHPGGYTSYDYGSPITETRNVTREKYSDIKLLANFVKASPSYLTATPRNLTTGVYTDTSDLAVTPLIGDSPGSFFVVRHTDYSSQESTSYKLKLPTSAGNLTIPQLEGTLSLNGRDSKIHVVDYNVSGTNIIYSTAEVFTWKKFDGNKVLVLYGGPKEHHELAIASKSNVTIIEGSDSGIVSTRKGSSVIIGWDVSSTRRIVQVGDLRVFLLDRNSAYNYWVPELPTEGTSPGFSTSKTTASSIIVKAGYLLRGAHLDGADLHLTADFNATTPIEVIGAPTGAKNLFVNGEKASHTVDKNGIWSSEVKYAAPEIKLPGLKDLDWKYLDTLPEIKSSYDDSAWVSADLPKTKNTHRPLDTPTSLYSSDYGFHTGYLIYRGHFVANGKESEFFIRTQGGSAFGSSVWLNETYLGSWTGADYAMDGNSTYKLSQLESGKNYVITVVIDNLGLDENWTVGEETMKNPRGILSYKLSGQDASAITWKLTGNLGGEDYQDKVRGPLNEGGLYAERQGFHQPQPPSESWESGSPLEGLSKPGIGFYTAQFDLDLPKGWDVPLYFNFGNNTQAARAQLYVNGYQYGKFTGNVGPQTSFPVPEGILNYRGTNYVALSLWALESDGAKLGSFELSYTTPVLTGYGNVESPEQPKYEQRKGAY
As to the kind of experiment: Inhibition of Aspergillus oryzae beta-galactosidase at 1 mM using p-nitrophenyl glycopyranoside preincubated for 5 mins followed by substrate addition measured after 20 mins by visible absorption spectroscopic method relative to control. The essentials: as §2

Assay [19] has as its system Oryza sativa. Briefly: Inhibition of rice alpha-glucosidase at 1 mM using p-nitrophenyl glycopyranoside preincubated for 5 mins followed by substrate addition measured after 20 mins by visible absorption spectroscopic method relative to control. The essentials: as §2

Molecules are shown by their SMILES. Active and inactive are the calls of the source. The rule behind the calls is not given here.

Alpha-galactosidase, sequence (Q42656 whole entry): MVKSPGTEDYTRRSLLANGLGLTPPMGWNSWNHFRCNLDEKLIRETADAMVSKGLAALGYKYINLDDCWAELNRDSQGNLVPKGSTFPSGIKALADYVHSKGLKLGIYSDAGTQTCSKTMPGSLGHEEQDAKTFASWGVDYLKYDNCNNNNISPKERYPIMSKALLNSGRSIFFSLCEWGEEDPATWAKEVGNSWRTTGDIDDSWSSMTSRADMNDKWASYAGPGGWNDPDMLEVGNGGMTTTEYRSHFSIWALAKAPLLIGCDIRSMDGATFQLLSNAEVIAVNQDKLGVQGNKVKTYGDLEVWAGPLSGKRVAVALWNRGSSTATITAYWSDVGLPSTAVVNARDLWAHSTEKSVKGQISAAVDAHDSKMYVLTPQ

For orientation: IC50 means the concentration that gives 50% inhibition. Low values mean greater potency in that assay, high ones weaker potency in that assay. The inhibition is the relative decrease from the control value, in per cent. Turning to `COc1ccc2cc(-c3cn(C[C@H]4NC[C@@H](O)[C@H]4O)nn3)ccc2c1`, the IC50 in assay [1] was 19 µM; in [7] it was 42 µM; in assay [8], 17 µM. In addition, the inhibition in assay [2] was under 50%; in assay [3], 64%; in [5], under 50%; in assay [6] it was under 50%. Further, the Ratio IC50 in [4] was 10.
Take `O[C@@H]1[C@H](O)CN[C@@H]1CCn1cc(-c2ccccc2)nn1`: the IC50 stood at 11 µM in assay [9] and 107 µM in assay [8]. The inhibition result in [10], in assay [11], in [13], in [14], in assay [16] and in [19] was “inactive” throughout. Further, the inhibition is 49% in [12]; 96% in assay [5]; 89% in [15]; 60% in [17]; 78% in assay [18].
